Screens (PubChem BioAssay)
The list is not random: actives were taken first. Their share in the collection is about 1.5%.
Rad51 HR inh = Rad51 (human) homologous recombination inhibition. hRad51 DNA strand exchange, fluorescence dequenching. AID 1385. inhibition, % at 10 µM. Q06609. 200,000 compounds, 0.085% hits;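 active means inhibition above 40% at the single screening dose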;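 further: 0% = DMSO control wells and 100% = blanks with heterologous ssDNA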
Target sequence (Q06609 whole entry, looked up): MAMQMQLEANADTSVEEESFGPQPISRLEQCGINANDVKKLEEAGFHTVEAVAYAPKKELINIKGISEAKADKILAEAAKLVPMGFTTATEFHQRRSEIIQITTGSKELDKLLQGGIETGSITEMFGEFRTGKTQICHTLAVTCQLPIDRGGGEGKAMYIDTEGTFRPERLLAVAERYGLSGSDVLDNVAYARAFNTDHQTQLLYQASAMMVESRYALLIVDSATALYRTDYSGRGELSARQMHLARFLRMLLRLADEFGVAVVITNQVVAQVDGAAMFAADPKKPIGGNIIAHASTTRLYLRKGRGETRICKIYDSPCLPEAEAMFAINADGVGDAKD
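material = hRad51 filaments on single-stranded DNA | reagent = Donor/quencher-labelled 47-bp dsDNA substrate | compound = 10 µM final, single point | schedule = strand-exchange reaction 15 min at room temperature | measured by = fluorescein emission 520 nm, excitation 485 nm | read-out basis = % inhibition versus plate control and blank means | benchmarks = plate controls and plate blanks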
Dynein transport = dynein cargo transport inhibition. z-score, hits read low. 3617.4 mouse cells, GR-EGFP nuclear translocation imaging; test concentration mostly 20 µM; stimulated with dexamethasone, 1 µM; stronger effect = lower value. 220,000 compounds, 0.47% hits;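 active means plate z-score of nuclear minus cytoplasmic receptor signal below a set negative limit, without overly bright fluorescence or cell loss, cut at about -3.5 in these data, passing the limit was not always enough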;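 further: z-score of nuclear minus cytoplasmic ring GR-EGFP intensity difference per well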
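Buffer or medium – tet-free medium with charcoal-stripped serum · Signal – automated 10x imaging of fixed Hoechst-stained cells · Also added – dexamethasone agonist, 1.0 µM final, for 30 min · Incubation – induction 48 h, compound 1 h, agonist 30 min · Read-out – GR-EGFP nuclear translocation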
MT stabilizer = stabilizes microtubules in HeLa cells; % tubulin-high responders, % at 10 µM; 200,000 compounds, 0.83% hits; HeLa tubulin immunostaining HCS, 24 h; share of cells brighter than vehicle mean+2SD;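 active means plate Z-score above 3 for both tubulin-high and condensed-nucleus cell shares, with cell loss under 80%, at 10 µM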;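 further: anti alpha tubulin signal scored within the nucleus-defined area of each cell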
TbHK1 inh = blocks Trypanosoma brucei hexokinase 1 activity | recombinant TbHK1, G6PDH-coupled NADH A340 | inhibition, % at 10 µM | 220,000 compounds, 0.11% hits | AID 1430;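 active means inhibition of 50% or more in the single-dose primary screen; inactive means inhibition below 50%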
bCat nuc transl = modulators of beta-catenin nuclear translocation; HeLa beta-catenin nuclear translocation, immunofluorescence imaging; nuclear translocation activity, % at 5 µM; 190,000 compounds, 0.3% hits; AID 1665;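 active means nuclear translocation activity above 50% at 5 µM, with a well cell count of 50 or more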;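 further: per-cell ratio of nuclear to cytoplasmic median beta-catenin stain intensity; plate controls were DMSO negative control for no effect and GSK-3 inhibitor IX positive control for full effect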
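assay system = human HeLa cells, endogenous beta-catenin | times = compound treatment 24 h, 37°C, 5% CO2 | detection = Anti-beta-catenin immunofluorescence on PFA-fixed, Triton-permeabilized cells, DAPI nuclei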
Active calls of the source: *; . = no result shown; ! = not confirmed by another sample.

SMILES	Rad51 HR inh	Dynein transport	MT stabilizer	TbHK1 inh	bCat nuc transl
N=c1n(Cc2ccc(Cl)cc2)c2ccccc2n1CC(O)COc1ccccc1 (stereo unspecified)	-5.4	-0.0965	20.9*	21.5	5.7
CCOc1ccc(/C(C)=N/NC(=O)C(OC)c2ccccc2)cc1 (stereo unspecified)	8.0	0.702	10.1*	1.2	6.5
CC(=O)N1N=C(c2cccc(Cl)c2)OC1c1cccc([N+](=O)[O-])c1 (stereo unspecified)	-3.3	0.578	2.9	-5.5	-1.5
N#Cc1c(N)nc2c(c1-c1ccc3c(c1)OCO3)CCc1ccccc1-2	0.6	-0.243	25.9*	3.6	6.3
COc1ccc2cc(-c3[nH]ncc3CN3CCCC3c3nonc3C)ccc2c1 (stereo unspecified)	6.7	-0.497	10.7*	-4.0	2.1
O=c1oc2ccc3ccccc3c2cc1-c1nnc(-c2ccccc2)o1	-15.4	-1.29	6.0	2.6	-0.2
Nc1ccccc1C(=O)NNc1ncc(C(F)(F)F)cc1Cl	-9.9	-0.83	1.7	-7.8	-1.1
Cc1ccc(Nc2nc(-c3c(C)nc4ncccn34)cs2)cc1	-1.7	-0.278	16.8*	-1.2	.
Cc1ccccc1Nc1nc(NCc2ccco2)c2ccccc2n1	-4.4	1.22	3.4	11.7	1.8
CCOC(=O)C1=C(CSc2nc3c(cc2C#N)CN(C)CC3)OC(N)=C(C#N)C1c1ccc(Cl)cc1 (stereo unspecified)	-10.8	-2.14	3.8	-13.8	0.5
COc1ccc(N2CCc3c(C)nc4c(OC)cccc4c32)cc1	-6.1	-0.331	26.0*	-10.5	104.0*
CC(C)OC(=O)c1nnc(Cc2ccc(F)cc2)o1	1.0	-0.379	2.5	2.7	-1.8
Cc1nc2ccc(NC(=O)c3cc([N+](=O)[O-])cc([N+](=O)[O-])c3Cl)cc2s1	-1.3	-3.58*	4.5	3.2	16.4
CCCOc1ccc2ccccc2c1/C=N/n1c(C)nnc1-n1nc(C)cc1C	3.3	-0.902	55.3*	-6.3	168.2*
O=C(/C=C/c1ccc(O)cc1)c1ccccc1	.	-1.02	.	-46.6	0.7
CCOC(=O)c1[nH]c(C)c(C(=O)Nc2ccccc2C)c1C	-6.0	0.328	30.6*	-1.4	43.0
Cc1ccc(NC(=O)/C=C/c2ccco2)nc1	10.6	-0.173	3.6	-37.8	146.2*
O=C(O)C(=O)/C(=C\c1cccc2ccccc12)c1ccc2ccccc2n1	-40.9	-0.693	41.3*	-8.1	.
Nc1ccccc1C(=O)NNc1c2ccccc2nc2ccccc12	.	0.0884	.	-1.5	-1.1
Nc1ncnc(NNC(=O)CNC(=O)c2c(F)cccc2Cl)c1[N+](=O)[O-]	.	0.163	4.6	-20.0	-0.3
Cc1ccccc1-n1nc(C(=O)c2cccs2)cc(-c2nc3ccccc3[nH]2)c1=N	-3.0	1.03	3.2	-9.1	-1.5
O=C(NCc1cccc(C(F)(F)F)c1)C1CC(c2c(Cl)cccc2Cl)=NO1 (stereo unspecified)	4.3	0.572	37.4*	5.7	43.6
CO/N=C\CC(=O)Nc1ccc(Cl)cc1Cl	23.3	-0.86	10.4*	17.3	1.0
O=S(=O)(Nc1ccc(N2CCOCC2)cc1)c1cccs1	-3.6	0.585	2.1	-0.9	-1.2
COc1ccc(/C=N/NC(=O)c2[nH]nc3c2CCc2ccccc2-3)cc1OC	3.7	-0.0933	22.3*	-27.2	127.4*
SMILES	Rad51 HR inh	Dynein transport	MT stabilizer	TbHK1 inh	bCat nuc transl
COc1ccc(NC(=O)Nc2cccs2)cc1Cl	.	-0.536	3.1	1.1	-1.5
CCOc1ccc(NS(=O)(=O)c2cc(NC(=O)c3ccc(C)cc3)ccc2Cl)cc1	-3.1	-0.179	20.7*	6.0	24.3
CC(C)(C)c1cc(C(=O)NNC(=O)c2ccc(C(F)(F)F)cc2)no1	-1.1	0.229	.	-11.1	-3.9
COc1ccc(-n2c(SC(C)C(=O)Nc3ncc(Cl)cc3Cl)nc3ccccc32)cc1 (stereo unspecified)	0.7	1.63	17.7*	4.8	13.0
CCOC(=O)c1cc(C#N)c(N2CCOCC2)nc1-c1ccccc1	-12.8	0.205	4.3	4.4	-8.3
O=S(=O)(CCSc1nc2ccccc2s1)c1nc2ccccc2s1	7.0	-0.552	10.9*	-15.5	2.6
CCC1CCCCN1CC(=O)Nc1cc(C)nn1-c1nc(C)cc(C)n1 (stereo unspecified)	-1.2	-0.532	52.8*	-2.2	1.2
COC(=O)c1ccc(-c2ccc(/C=N/N3C(=O)C4C5C=CC(C6CC56)C4C3=O)o2)cc1 (stereo unspecified)	-13.8	-0.8	3.3	-0.7	.
CCOC(=O)c1nc(S(C)(=O)=O)ncc1N1CCOCC1	-3.1	-1.32	2.1	-3.8	-1.0
CCOc1cc(S(=O)(=O)N2CCC(Cc3ccccc3)CC2)c(OCC)cc1-n1cnnn1	-3.3	1.12	2.5	0.6	-7.8
O=C1CSC(c2nn(-c3ccccc3)cc2-c2cc3ccccc3oc2=O)N1Cc1ccco1 (stereo unspecified)	-4.8	-1.15	8.4	-22.3	4.5
C[C@@H]1Cc2c(O)c(O)cc(O)c2C(=O)O1	2.9	0.704	.	-10.6	0.9
O=[N+]([O-])c1cc(C(F)(F)F)ccc1Sc1nccn1Cc1ccccc1	-0.1	0.0285	2.4	2.4	-3.2
O=[N+]([O-])c1cc(C2Nc3cccc4cccc(c34)N2)ccc1Cl	-2.5	-0.417	3.1	-10.9	.
O=C(Nc1cc(=O)[nH]c(=O)[nH]1)c1cccc(Br)c1	-0.4	-0.0891	25.1*	-2.3	2.2
O=C(/C=C/c1ccco1)Nc1ccc(C(=O)N2CCOCC2)cc1	5.1	-0.697	1.5	-51.3	0.2
N#CCCn1cc(/C=N/O)c(-c2ccccc2)n1	-4.4	-0.381	1.0	-2.0	.
COC(=O)c1cc2ccsc2n1CC(=O)Nc1cc(Cl)ccc1OC	-2.1	-0.719	30.0*	2.1	.
CC1(C)CC(=O)C(C#N)=C(NCCCO)C1	0.0	0.254	3.8	-3.4	-0.1
COc1ccccc1-n1cnc2cc(NCc3ccccn3)ccc21	1.7	-0.0117	30.1*	-2.6	.
Cc1cc(N2CCCCC2)nc(NCc2ccccc2)n1	-2.0	-1.32	17.3*	8.1	2.2
COc1ccccc1/C=C/C(=O)Nc1ccc2c(c1)OCCO2	.	-0.351	24.4*	0.6	72.8*
COc1ccc(/C=N/NC(=O)CCn2cnc(-c3ccccc3)c2-c2ccccc2)cc1	5.5	-0.257	13.7	-12.6	60.1*
C=CCNc1nc(-c2ccccc2)c(C(=O)OCC)cc1C#N	-8.5	-0.0607	33.2*	-10.9	0.7
COC(=O)C1=C(Nc2ccc(C)cc2)C=C(C)C(C(=O)OC)C1c1cccc(OC)c1 (stereo unspecified)	-4.2	-0.942	17.9	-8.5	56.8*
O=C(/C=C/c1ccco1)Nc1ccc(N2CCCC2)cc1	-0.2	-0.775	24.6*	-3.3	6.8
COC(=O)C1=C(C)NC2=C(C(=O)CCC2)C1c1cccc(C)n1 (stereo unspecified)	2.8	-0.195	3.2	-7.6	-2.7
CC1c2[nH]c3ccccc3c2CCN1C(=O)Nc1ccccc1 (stereo unspecified)	-0.1	1.91	42.7*	-5.9	4.9
O=C1CSC(c2cn(-c3ccccc3)nc2-c2cc3ccccc3oc2=O)N1Cc1ccccc1 (stereo unspecified)	-5.0	-0.764	31.0*	-5.7	.
